Laboratory results: ChEMBL document CHEMBL5154634, “A Modular Synthetic Route Involving N-Aryl-2-nitrosoaniline Intermediates Leads to a New Series of 3-Substituted Halogenated Phenazine Antibacterial Agents” (J Med Chem, 2021)
In brackets after ≈: the same amount, converted by molar mass.

Key:
Staphylococcus aureus [1] = assay: Antibacterial activity against methicillin-resistant Staphylococcus aureus BAA-1707 assessed as bacterial growth inhibition incubated for 16 hrs by broth microdilution susceptibility test; format: functional
In short: (§1)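 CLSI broth microdilution with 11 twofold dilutions (0.05–50 μM). About 10^5 cells per well from a log-phase culture. DMSO vehicle up to 0.5% v/v. At least three independent experiments.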

[2] = system: Staphylococcus epidermidis; assay: Antibacterial activity against methicillin-resistant Staphylococcus epidermidis ATCC 35984 assessed as bacterial growth inhibition incubated for 16 hrs by broth microdilution susceptibility test; format: functional; in short: as §1
Enterococcus faecium [3] = assay: Antibacterial activity against vancomycin-resistant Enterococcus faecium ATCC 700221 assessed as bacterial growth inhibition incubated for 16 hrs by broth microdilution susceptibility test; format: functional
In short: (§2)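 CLSI broth microdilution with 11 twofold dilutions (0.05–50 μM). Medium was LB for the staphylococci and BHI for VRE 700221. About 10^5 cells per well from a log-phase culture. […] DMSO vehicle up to 0.5% v/v. At least three independent experiments.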

Erythrocyte = assay: Hemolytic activity against human RBC at 200 uM measured after 1 hr; format: toxicity, cell-based
In short: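 2% hRBCs exposed to compound at 200 μM final, added from DMSO stock, for 1 h at 37 °C. Supernatant OD read at 405 nm. Hemolysis normalized between DMSO (0%) and Triton X (100%); three independent experiments.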

Staphylococcus aureus [4] = assay: Bactericidal activity against methicillin-resistant Staphylococcus aureus BAA-1707 planktonic cells assessed as planktonic eradication incubated for 24 hrs followed by incubation for overnight in fresh medium by Calgary biofilm device assay; format: functional
In short: (§3)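 Calgary biofilm device. Biofilms grown 24 h at 37 °C in TSB with 0.5% glucose, then challenged 24 h with twofold compound dilutions. 20 μL of challenge medium transferred into fresh TSB with 0.5% glucose and incubated overnight at 37 °C. MBC is the concentration with no visible turbidity. At least three independent experiments.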

[5] = system: Staphylococcus epidermidis; assay: Antibiofilm activity against methicillin-resistant Staphylococcus epidermidis ATCC 35984 biofilms assessed as biofilm eradication incubated for 24 hrs followed by incubation for 24 hrs in fresh medium by Calgary biofilm device assay; format: functional
In short: (§4)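 Calgary biofilm device. Mid-log culture diluted 1000-fold in TSB with 0.5% glucose; biofilms grown on pegs 24 h at 37 °C. Pegs washed and challenged with twofold compound dilutions for 24 h at 37 °C, then moved to fresh medium for 24 h. MBEC is the lowest concentration leaving wells non-turbid. At least three independent experiments.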

[6] = system: Staphylococcus epidermidis; assay: Bactericidal activity against methicillin-resistant Staphylococcus epidermidis ATCC 35984 planktonic cells assessed as planktonic eradication incubated for 24 hrs followed by incubation for overnight in fresh medium by Calgary biofilm device assay; format: functional; in short: as §3
Enterococcus faecium [7] = assay: Antibiofilm activity against methicillin-resistant vancomycin-resistant Enterococcus faecium ATCC 700221 biofilms assessed as biofilm eradication incubated for 24 hrs followed by incubation for 24 hrs in fresh medium by Calgary biofilm device assay; format: functional; in short: as §4
Enterococcus faecium [8] = assay: Bactericidal activity against methicillin-resistant vancomycin-resistant Enterococcus faecium ATCC 700221 planktonic cells assessed as planktonic eradication incubated for 24 hrs followed by incubation for overnight in fresh medium by Calgary biofilm device assay; format: functional; in short: as §3
Enterococcus faecalis [9] = assay: Antibacterial activity against Enterococcus faecalis OG1RF ATCC 47077 assessed as bacterial growth inhibition incubated for 16 hrs by broth microdilution susceptibility test; format: functional
J774 = assay: Cytotoxicity against mouse J774 cells assessed as reduction in cell viability […] by Alamar blue assay; format: toxicity, cell-based
[10] = system: Mycobacterium tuberculosis; assay: Antibacterial activity against Mycobacterium tuberculosis CDC1551 assessed as bacterial growth inhibition incubated for 5 days by luminescence based analysis; format: functional; details: CDC1551, 120 h, time 5 day
In short: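 Bioluminescent Mtb-lux CDC1551 reporter grown in Middlebrook 7H9 with 0.05% Tween 80, 10% OADC and kanamycin to OD600 0.4–0.8, then diluted to OD600 0.02. Added to twofold drug dilutions (0.003–200 μM). Incubated 5 days at 37 °C, 5% CO2. Luminescence read against 1% DMSO and 10 μM rifampicin controls to give % growth inhibition. MIC taken from a modified Gompertz fit.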

Staphylococcus aureus [11] = assay: Antibacterial activity against methicillin-resistant Staphylococcus aureus BAA-44 assessed as bacterial growth inhibition incubated for 16 hrs by broth microdilution susceptibility test; format: functional; in short: as §2
HepG2 = assay: Cytotoxicity against human HepG2 cells assessed as reduction in cell viability […] by Alamar blue assay; format: toxicity, cell-based
HeLa = assay: Cytotoxicity against human HeLa cells assessed as reduction in cell viability incubated for 24 hrs by LDH release assay; format: toxicity, cell-based
In short: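 HeLa cells in DMEM with 10% FBS, treated at 70–80% confluence with 25, 50 and 100 μM for 24 h. LDH in supernatant measured by 30 min reaction at room temperature, then stop solution and absorbance at 490 nm. Controls: 2% Triton X-100 (maximum), medium only, DMSO vehicle. Three independent experiments.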

[12] = Dissociation constant, pKa of the compound at 125 uM by UV-vis spectrophotometric analysis; format: physicochemical
In short: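 Compound at 125 μM final in phosphate buffers (KH₂PO₄/Na₂HPO₄) in 1:1 water/methanol, pH 4.07–9.66; ammonium hydroxide added for pH above 9.80. UV-vis scans 200–800 nm to find λmax of phenol and phenolate forms. Absorbance at each λmax plotted against pH.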

Staphylococcus aureus [13] = assay: Antibiofilm activity against methicillin-resistant Staphylococcus aureus BAA-1707 biofilms assessed as biofilm eradication incubated for 24 hrs followed by incubation for 24 hrs in fresh medium by Calgary biofilm device assay; format: functional; in short: as §4
Enterococcus faecalis [14] = assay: Bactericidal activity against […] Enterococcus faecalis OG1RF ATCC 47077 planktonic cells assessed as planktonic eradication incubated for 24 hrs followed by incubation for overnight in fresh medium by Calgary biofilm device assay; format: functional
In short: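 Calgary biofilm device in BHI. Biofilms grown 24 h at 37 °C and challenged 24 h with twofold compound dilutions. Challenge medium subcultured 1:10 into fresh BHI overnight at 37 °C. MBC is the concentration with no turbidity. At least three independent experiments.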

Enterococcus faecalis [15] = assay: Antibiofilm activity against Enterococcus faecalis OG1RF ATCC 47077 biofilms assessed as biofilm eradication incubated for 24 hrs followed by incubation for 24 hrs in fresh medium by Calgary biofilm device assay; format: functional
In short: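 Calgary biofilm device. Biofilms grown 24 h at 37 °C in BHI from mid-log culture diluted 1000-fold. Pegs washed and then challenged 24 h with twofold serial dilutions. Pegs moved to fresh BHI for 24 h recovery. MBEC = lowest concentration leaving no turbidity; at least three independent experiments.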

[16] = system: Mycobacterium tuberculosis; assay: Antibacterial activity against Mycobacterium tuberculosis H37Ra ATCC 25177 assessed as bacterial growth inhibition incubated for 7 days by absorbance based analysis; format: functional; details: H37Ra ATCC 25177, 168 h, time 7 day
In short: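 H37Ra grown 2 weeks in Middlebrook 7H9, then diluted to OD600 0.01. Compounds added in twofold dilutions, final 0.024–50 μM, with 0.5% DMSO and streptomycin as positive control. Incubated 7 days at 37 °C. MIC is the lowest concentration with no growth, with OD600 recorded. At least three independent experiments.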

| SMILES | MIC (Staphylococcus aureus [1]) [µM] | MIC [2] [µM] | MIC (Enterococcus faecium [3]) [µM] | Activity (Erythrocyte) | MBC (Staphylococcus aureus [4]) [µM] | MBEC [5] [µM] | MBC [6] [µM] | MBEC (Enterococcus faecium [7]) [µM] | MBC (Enterococcus faecium [8]) [µM] | MIC (Enterococcus faecalis [9]) [µM] | IC50 (J774) [µM] | MIC [10] [µM] | MIC (Staphylococcus aureus [11]) [µM] | IC50 (HepG2) [µM] | IC50 (HeLa) [µM] | pKa at 125 µM [12] | MBEC (Staphylococcus aureus [13]) [µM] | MBC (Enterococcus faecalis [14]) [µM] | MBEC (Enterococcus faecalis [15]) [µM] | MIC [16] [µM] |
| --- | --- | --- | --- | --- | --- | --- | --- | --- | --- | --- | --- | --- | --- | --- | --- | --- | --- | --- | --- | --- |
| Oc1cc(Cl)cc2nc3ccc(Br)cc3nc12 | 9.38 (≈ 2.9 µg/mL) | > 50 | > 50 | – | – | – | – | – | – | – | – | – | – | – | – | – | – | – | – | – |
| Oc1c(Br)c(Cl)c(Br)c2nc3ccc(I)cc3nc12 | 0.15 (≈ 0.0772 µg/mL) | 0.3 (≈ 0.154 µg/mL) | – | 3% | 12.5 (≈ 6.43 µg/mL) | 6.25 | 6.25 (≈ 3.21 µg/mL) | 3.13 | 4.69 (≈ 2.41 µg/mL) | 1.56 (≈ 0.802 µg/mL) | – | – | – | – | – | – | – | – | – | – |
| Oc1c(Br)c(Cl)c(Br)c2nc3ccc(F)cc3nc12 | 0.15 (≈ 0.061 µg/mL) | – | 0.78 (≈ 0.317 µg/mL) | <= 1% | 12.5 (≈ 5.08 µg/mL) | 12.5 | 12.5 (≈ 5.08 µg/mL) | – | 3.13 (≈ 1.27 µg/mL) | – | > 200 | 1.71 (≈ 0.695 µg/mL) | 0.2 (≈ 0.0813 µg/mL) | > 200 | > 25 | – | – | – | – | – |
| COCCOCCOCCOCCSc1c(Br)c(O)c2nc3cccc(C)c3nc2c1Br | – | 2.35 (≈ 1.39 µg/mL) | 3.13 (≈ 1.85 µg/mL) | – | – | – | – | – | – | – | – | – | – | – | – | 7.93 | – | – | – | – |
| Cc1cccc2nc3c(O)c(Br)c(SCCO)c(Br)c3nc12 | 6.25 (≈ 2.78 µg/mL) | – | 12.5 (≈ 5.55 µg/mL) | – | – | – | – | – | – | – | – | – | 6.25 (≈ 2.78 µg/mL) | – | – | – | – | – | – | – |
| Oc1cc(Cl)cc2nc3ccc(I)cc3nc12 | 0.78 (≈ 0.278 µg/mL) | – | 3.13 (≈ 1.12 µg/mL) | 1.9% | 37.5 (≈ 13.4 µg/mL) | – | – | – | – | – | – | – | 1.56 (≈ 0.556 µg/mL) | – | 100 | – | 37.5 | – | – | – |
| Cc1c(Br)ccc2nc3c(O)c(Br)c(Cl)c(Br)c3nc12 | 0.59 (≈ 0.284 µg/mL) | 0.1 (≈ 0.0481 µg/mL) | ≤ 0.05 | 27% | 75 (≈ 36.1 µg/mL) | – | – | 0.2 | 2.35 (≈ 1.13 µg/mL) | 0.05 (≈ 0.0241 µg/mL) | > 200 | 0.88 (≈ 0.424 µg/mL) | – | > 200 | – | – | 75 | 1.56 (≈ 0.751 µg/mL) | 0.78 | – |
| Cc1c(Br)ccc2nc3c(O)cc(Cl)cc3nc12 | – | 0.78 (≈ 0.252 µg/mL) | – | <= 1% | 18.8 (≈ 6.08 µg/mL) | – | – | – | – | 2.35 (≈ 0.76 µg/mL) | > 200 | 3.27 (≈ 1.06 µg/mL) | 0.3 (≈ 0.0971 µg/mL) | > 200 | > 100 | – | […] | – | – | 6.25 (≈ 2.02 µg/mL) |
| c1ccc(CN(CCN(Cc2ccccn2)Cc2ccccn2)Cc2ccccn2)nc1 | 46.9 (≈ 19.9 µg/mL) | – | – | <= 1% | 250 (≈ 106 µg/mL) | >2000 | – | >2000 | 188 (≈ 79.8 µg/mL) | 46.9 (≈ 19.9 µg/mL) | – | – | 46.9 (≈ 19.9 µg/mL) | – | – | – | >2000 | 500 (≈ 212 µg/mL) | >2000 | – |
| Oc1cc(Cl)cc2nc3c(Cl)cc(Cl)cc3nc12 | – | – | – | <= 1% | 18.8 (≈ 5.63 µg/mL) | – | – | – | – | 9.38 (≈ 2.81 µg/mL) | > 200 | 2.31 (≈ 0.692 µg/mL) | 0.3 (≈ 0.0899 µg/mL) | > 200 | > 100 | 6.89 | 75 | – | – | 3.13 (≈ 0.938 µg/mL) |
| Cc1ccc2nc3c(O)c(Br)c(Cl)c(Br)c3nc2c1C | 0.05 (≈ 0.0208 µg/mL) | ≤ 0.05 | 0.08 (≈ 0.0333 µg/mL) | <= 1% | – | – | 3.13 (≈ 1.3 µg/mL) | 0.3 | 0.78 (≈ 0.325 µg/mL) | 0.2 (≈ 0.0833 µg/mL) | > 200 | 3.62 (≈ 1.51 µg/mL) | – | > 200 | – | – | – | – | – | – |
| Oc1c(Br)c(Cl)c(Br)c2nc3c(Br)cccc3nc12 | – | 0.1 (≈ 0.0467 µg/mL) | 0.15 (≈ 0.0701 µg/mL) | <= 1% | 3.13 (≈ 1.46 µg/mL) | […] | – | 0.3 | – | – | > 200 | 3.91 (≈ 1.83 µg/mL) | 0.2 (≈ 0.0935 µg/mL) | > 200 | 100 | – | 6.25 | 6.25 (≈ 2.92 µg/mL) | – | – |
